MEKK3 PB1 HTS – modulators of MEKK3-MEK5 PB1 binding, primary screen, biochemical, wildtype MEKK3, multiplex bead flow cytometry, Alexa488-MEK5; Mitogen-activated protein kinase kinase kinase 3 (Homo sapiens), Q99759; binding response (% of control), % at 10 µM; bead-based flow cytometry, Alexa488-MEK5 binding to MEKK3; actives lie on both sides; 0 = blocked by unlabeled MEK5, 100 = vehicle; hit rate 1.4% among 290,000;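 active = binding response more than 3 SD above or below the average of its plate-row segment, actives on both sides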;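 note: Alexa488 bead fluorescence after subtracting the streptavidin-only scavenger bead signal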
Target sequence (Q99759 whole entry, looked up): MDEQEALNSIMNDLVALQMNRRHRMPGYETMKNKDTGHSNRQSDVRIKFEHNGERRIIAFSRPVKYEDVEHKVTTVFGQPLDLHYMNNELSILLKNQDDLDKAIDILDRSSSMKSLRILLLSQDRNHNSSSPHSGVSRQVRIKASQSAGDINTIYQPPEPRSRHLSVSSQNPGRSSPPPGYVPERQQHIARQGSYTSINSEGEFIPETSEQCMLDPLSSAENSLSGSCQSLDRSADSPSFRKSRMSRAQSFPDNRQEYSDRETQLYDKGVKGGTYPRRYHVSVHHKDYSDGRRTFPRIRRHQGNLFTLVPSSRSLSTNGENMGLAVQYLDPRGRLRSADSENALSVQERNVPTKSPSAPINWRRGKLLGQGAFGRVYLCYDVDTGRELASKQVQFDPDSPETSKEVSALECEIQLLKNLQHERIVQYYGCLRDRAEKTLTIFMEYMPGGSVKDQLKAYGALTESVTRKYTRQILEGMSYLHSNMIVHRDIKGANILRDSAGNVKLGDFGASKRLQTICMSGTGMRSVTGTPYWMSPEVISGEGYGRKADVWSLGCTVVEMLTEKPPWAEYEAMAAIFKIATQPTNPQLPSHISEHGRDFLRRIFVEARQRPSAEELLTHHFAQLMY
ATG4B inh – ATG4B protease inhibitors, primary screen, biochemical, fluorescence, uHTS. AID 504462, 2011. inhibition, % at 8.33 µM. Cysteine protease ATG4B (Homo sapiens), Q9Y4P1. hit rate 0.51% among 340,000. ATG4B cleavage of LC3-PLA2, NBD-HPC fluorescence, 1 h; in the data active = inhibition above about 40%
B2AR ag – beta2AR agonists driving receptor internalization, primary screen, cell-based, FAP fluorogen, flow cytometry | response, % (no concentration beside the values) | hit rate 0.43% among 340,000 | Am2.2-beta2AR cells | Beta-2 adrenergic receptor (Homo sapiens), P07550;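 active = response above a set limit, near 3 SD of response in nonfluorescent compounds, cut at about 42% in these data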
Dynein cargo inh – inhibitors of GR-EGFP nuclear translocation, primary screen, dynein cargo transport inhibitor project, imaging, high-content, 3617.4 mouse cells; test concentration mostly 20 µM; stimulated with dexamethasone, 1 µM; active compounds read low; hit rate 0.47% among 220,000; AID 1381, 2008; z-score, hits read low;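 active = plate z-score of nuclear minus cytoplasmic receptor signal below a set negative limit, without overly bright fluorescence or cell loss, cut at about -3.5 in these data, passing the limit was not always enough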;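 note: z-score of nuclear minus cytoplasmic ring GR-EGFP intensity difference per well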
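medium = tetracycline-free induction medium containing charcoal-stripped FBS | also added = 1.0 µM final dexamethasone stimulus | schedule = 48 h induction, 1 h compound, 30 min dex at 37 °C | technique = fixed, Hoechst-stained cells imaged at 10x for EGFP | measure = GR-EGFP nuclear translocation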
MEKK2 WT-MEK5 – modulators of MEK5 binding to wildtype MEKK2, primary screen, biochemical, multiplex bead flow cytometry, Alexa488-MEK5 | Mitogen-activated protein kinase kinase kinase 2 (Homo sapiens), Q9Y2U5 | Alexa488-MEK5 binding to MEKK2 WT; actives lie on both sides | binding response (% of control), % at 10 µM | hit rate 1.1% among 290,000; in the data active = binding response below about 67% or above about 130%
MEKK2 mut-MEK5 – MEK5 binding signal on mutant MEKK2 PB1, primary screen, biochemical, multiplex bead flow cytometry, Alexa488-MEK5. percent response, % at 10 µM. Alexa488-MEK5 binding to MEKK2 mutant. AID 1530, 2009. hit rate 0.35% among 290,000; in the data active = percent response above about 24%, passing the limit was not always enough
Hits are given with their value; n = inactive; x = not tested or not shown; [ ] = dose if it differs, or a comment. Shown are actives, neighbours in structure and some others; about 2.9% of the full set was active somewhere.

SMILES	MEKK3 PB1 HTS	ATG4B inh	B2AR ag	Dynein cargo inh	MEKK2 WT-MEK5	MEKK2 mut-MEK5
Cc1nc(SCC(=O)N2CCN(C(=O)c3cccs3)CC2)c2c(C)c(C)sc2n1	x	n	n	x	x	x
C/C=C(\C)C(=O)OC1[C@H](OC(C)=O)C2(CO)C(CC1(C)C)C1=CCC3C4(C)CCC(O[C@@H]5O[C@H](C(=O)O)[C@@H](O[C@@H]6O[C@H](CO)[C@@H](O)[C@H](O)[C@H]6O)[C@H](O)[C@H]5O[C@H]5O[C@H](CO)[C@@H](O)[C@H](O)[C@H]5O)[C@](C)(CO)C4CCC3(C)[C@]1(C)C[C@H]2O (stereo partly specified)	x	n	61	x	x	x
O=C(Nc1ccccc1O)c1cccc(S(=O)(=O)Nc2ccccc2O)c1	x	n	n	x	x	x
Cc1ccc2oc(=O)c3cc(C(=O)NCCCN4CCCC(C)C4)sc3c2c1 (stereo unspecified)	n	n	n	x	136.0	n
OC(C[n+]1ccccc1)c1ccccc1 (stereo unspecified)	n	n	n	x	n	n
CC(NC(=O)Oc1cccc2ccccc12)c1ccccc1 (stereo unspecified)	x	n	n	x	x	x
Cc1ccc(C(=O)CSc2nnc3c4ccccc4nc(C(C)(C)C)n23)cc1	n	n	n	n	n	n
S=C(Nc1ccccc1)c1nc2ccccc2s1	n	n	n	n	n	n
O=C1CCC(=O)N1c1ccc(-c2nc3sc4c(c3c(=O)o2)CCC4)cc1	n	n	n	n	n	n
CCCn1c(NC(=O)c2ccccc2)nc2ccccc21	n	n	n	n	n	n
Brc1ccc(CSc2nnc(-c3ccccn3)n2Cc2ccco2)cc1	n	50	n	n	n	n
OCC(O)C1OC(c2ccccc2)OC(CO)C1O (stereo unspecified)	x	n	n	x	x	x
CCOC(=O)N1CCN(C(=O)c2ccc(OC)cc2)CC1	n	n	n	n	n	n
CCCCC(=O)O[C@H]1CC[C@H]2[C@@H]3CCc4cc(O)ccc4[C@H]3CC[C@]12C	n	n	42.6	n	n	n
CC1OC(CC(=O)O)CC2=C1C(=O)c1c(O)cccc1C2=O (stereo unspecified)	x	n	75.2	x	x	x
C=CCOc1ccccc1CN1CCC(Oc2ccc(C(=O)N3CCCC3)cc2)CC1	n	n	n	x	n	n
CCOc1ccccc1N=C1SC(CC(=O)Nc2ccc(OC)cc2OC)C(=O)N1CCC1=CCCCC1 (stereo unspecified)	n	n	67.0	n	n	n
Cc1ccccc1C(=O)N[C@H](C(=O)OCC(=O)c1ccc[nH]1)C(C)C	n	n	n	n	n	n
O=C(c1cccc(OC2CCN(Cc3cccc(OCCO)c3)CC2)c1)N1CCCC1	n	n	n	x	n	n
O=C(COc1ccc2c3c(c(=O)oc2c1)CCC3)Nc1ccccn1	n	n	61	x	n	n
Cc1c(C(=O)O)cccc1-c1ccc(/C=C2/NC(=O)N(c3ccccc3)C2=O)o1	n	n	n	n	-10	n
CC1=NOC(=O)/C1=C\c1ccc(-c2ccc(Cl)cc2Cl)o1	x	n	99.2	n	x	x
CCOC(=O)C(C)Oc1ncnc2cccc(F)c12 (stereo unspecified)	n	n	n	n	n	n
CC1CCC2C(C1)OS(=O)(=O)NC2(C)C (stereo unspecified)	n	x	x	x	n	n
C/C=C/C(=O)Nc1nnc(-c2ccccc2C)s1	n	n	n	n	n	n
SMILES	MEKK3 PB1 HTS	ATG4B inh	B2AR ag	Dynein cargo inh	MEKK2 WT-MEK5	MEKK2 mut-MEK5
CCOc1ccccc1N1CC(C(=O)Nc2ccc3c(c2)OCCO3)CC1=O (stereo unspecified)	x	n	n	n	x	x
CC1=CC(=O)c2c(O)ccc(O)c2C1=O	n	x	x	-3.9	n	n
O=C1C=C(c2c(O)ccc3ccccc23)c2ccccc2C1=O	x	n	75.6	x	x	x
CCOc1ccc(N(CC(=O)Nc2ccc(C)c(C)c2)S(=O)(=O)c2c(C)noc2C)cc1	n	n	n	n	134.0	n
CCOC(=O)C(=O)Nc1cccc(C(=O)OCC)c1	n	n	63.7	n	n	n
CCN1C(=NCCc2c[nH]c3ccccc23)N[C@@H](c2ccccc2)[C@H](C(=O)OC)[C@H]1C	n	n	n	x	n	n
O=C1/C(=C/C=C/c2ccco2)SC(=S)N1c1ccc(O)cc1	n	n	n	n	62[inhibitor]	n
O=c1nc(N/N=C/c2ccccn2)cn[nH]1	3.0[inhibitor]	n	n	n	4.0[inhibitor]	n
O=c1cc(-c2cccc(Br)c2)nc(-c2ccccc2F)o1	n	45.8	n	n	n	n
CC[N+]1(CC)CC2CCC(C)(C1)C2(C)C (stereo unspecified)	n	n	n	n	n	n
Cc1ccc2oc(C(=O)N3CCN(Cc4nccn4C)CC3)c(C)c2c1	n	n	n	x	n	n
Oc1ccc(/C=N/NC(=S)Nc2cccnc2)c(O)c1O	n	n	67	n	n	n
COc1ccc(-c2nc(C#N)c(N3CCC(C(N)=O)CC3)o2)cc1OC	n	n	n	n	n	n
Cc1[nH]c2ccccc2c1/C=N/Nc1ccc(F)cc1F	n	x	x	n	0.0	n
COc1ccc(CCN(C)C(=O)C2CCN(Cc3ccc(C)cc3)CC2)cc1OC	n	n	n	n	n	n
Cc1cccc2c1-c1sc(C(=O)NCCCN3CCCC(C)C3)cc1CO2 (stereo unspecified)	n	n	n	x	171.0	24.0
COc1cc(C(=O)N/N=C(\c2ccccc2)c2ccccn2)cc(OC)c1OC	134	n	n	n	n	n
O=C(COc1ccc2c(-c3ccccc3)cc(=O)oc2c1)NCc1cccs1	n	n	n	n	4.0	n
COc1ccc(N(CC(=O)NCCSCc2ccco2)S(=O)(=O)c2ccccc2)cc1Cl	n	n	n	x	n	n
CCn1cc(CN2CCCC(C(=O)Nc3cccc(-c4cc5ccccc5[nH]4)c3)C2)cn1 (stereo unspecified)	n	n	n	x	147.0	n
CCOC(=O)c1cc(C(=O)NC(C)c2ccccc2)c(=O)[nH]c1C (stereo unspecified)	n	n	n	x	n	n
CCN(CC)CC(=O)Nc1ccc2c(c1)N(C(=O)CN(CC)CC)c1ccccc1CC2	n	n	n	n	n	n
Cc1ccc2nc(N(CCN(C)C)C(=O)c3ccc4ccccc4c3)sc2c1	n	n	n	x	n	n
CC1(C)CC(=O)C(C(C2=C(O)CC(C)(C)CC2=O)c2cccs2)C(=O)C1 (stereo unspecified)	x	n	68	n	x	x
Cc1ccc(S(=O)(=O)Nc2cccc3ncccc23)s1	1.0[inhibitor]	n	n	n	-1.0[inhibitor]	n
CCC(C)(C)NC(=O)CN(C(=O)CCC(=O)Nc1nccs1)c1ccc(C)cc1	n	n	n	x	n	n
COc1ccccc1N(CC(=O)NCCSCc1ccc(Cl)cc1)S(C)(=O)=O	n	n	n	x	n	n
CC(C)C(C(=O)O)N1C(=O)/C(=C/C=C/c2ccco2)SC1=S (stereo unspecified)	n	65	n	n	n	n
